Activity calls are given as the source filed them. The calls are words filed in the database; no cut-off is given here.
What was measured:
[1] = target: T1, Orexin receptor type 2 (Homo sapiens, UniProt O43614); assay: Antagonist activity at human OX2 receptor expressed in […] assessed as inhibition of orexin A-induced Ca2+ elevation […] in presence of orexin A by FLIPR calcium 4 assay; assay type: functional, cell-based
T1 sequence (O43614 whole entry): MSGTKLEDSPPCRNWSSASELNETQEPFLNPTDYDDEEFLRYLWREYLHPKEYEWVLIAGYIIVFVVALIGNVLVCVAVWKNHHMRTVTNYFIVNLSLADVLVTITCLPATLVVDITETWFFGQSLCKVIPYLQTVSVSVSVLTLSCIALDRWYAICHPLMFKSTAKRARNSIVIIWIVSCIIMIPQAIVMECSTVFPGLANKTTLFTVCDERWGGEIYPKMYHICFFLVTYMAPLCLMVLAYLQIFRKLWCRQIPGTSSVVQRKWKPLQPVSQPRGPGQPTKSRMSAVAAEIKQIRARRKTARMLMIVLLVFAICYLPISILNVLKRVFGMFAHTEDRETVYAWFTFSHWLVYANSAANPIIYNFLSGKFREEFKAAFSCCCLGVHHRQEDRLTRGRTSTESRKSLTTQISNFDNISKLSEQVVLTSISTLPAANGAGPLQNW
Outline: (§1)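 Functional inhibition in CHO-hOX1 or CHO-hOX2 cells. Antagonist (10 nM–100 μM, 10-fold series) preincubated 10 min at 37 °C, then 0.3 nM orexin-A added. Ca2+ measured with Calcium 4 dye at 485/525 nm. Ki derived from inhibition of the orexin-A response. Three independent experiments in quadruplicate; mean ± SEM.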

[2] = target: T2, Orexin/Hypocretin receptor type 1 (Homo sapiens) (UniProt O43613); assay: Displacement of [125I]-orexin A from human OX1 receptor expressed in […] at 10 uM after 90 mins by scintillation counting
T2 sequence (whole entry): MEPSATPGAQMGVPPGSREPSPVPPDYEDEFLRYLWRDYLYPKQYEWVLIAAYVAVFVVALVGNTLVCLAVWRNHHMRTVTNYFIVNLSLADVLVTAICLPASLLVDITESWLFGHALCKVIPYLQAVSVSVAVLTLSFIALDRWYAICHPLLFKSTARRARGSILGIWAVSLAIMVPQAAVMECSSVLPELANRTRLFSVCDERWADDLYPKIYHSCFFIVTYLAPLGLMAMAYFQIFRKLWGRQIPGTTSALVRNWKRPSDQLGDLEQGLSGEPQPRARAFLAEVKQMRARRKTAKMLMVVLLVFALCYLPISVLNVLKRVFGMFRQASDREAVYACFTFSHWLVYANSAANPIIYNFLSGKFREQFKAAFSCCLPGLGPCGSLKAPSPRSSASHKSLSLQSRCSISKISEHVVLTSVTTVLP

[3] = target: T2, Orexin/Hypocretin receptor type 1 (Homo sapiens); assay: Agonist activity at human OX1 receptor expressed in CHO cells assessed as induction of Ca2+ elevation at 5 uM after 30 mins by FLIPR calcium 4 assay relative to orexin-A; assay type: functional, cell-based
Outline: (§2)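 Screening in CHO-hOX1 or CHO-hOX2 cells loaded with Calcium 4 dye in HBM (137 mM NaCl, 20 mM Hepes, 1 mM CaCl2, pH 7.4) + probenecid. Fluorescence at 485/525 nm, 37 °C. 30 s baseline, compound added to 5 μM final and read for 120 s; the delayed response was read 30 min after addition for 30 s. Tested once in triplicate; % of full orexin-A activation.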

[4] = target: T3, Orexin/Hypocretin receptor type 1 (Homo sapiens, UniProt O43613); assay: Antagonist activity at human OX1 receptor expressed in […] assessed as inhibition of orexin A-induced Ca2+ elevation after 30 mins in presence of orexin A by FLIPR calcium 4 assay; assay type: functional, cell-based; outline: as §1
T3 sequence (O43613 whole entry): T2 sequence (whole entry)

[5] = target: T4, Orexin receptor type 2 (Homo sapiens) (UniProt O43614); conditions: CHO, at 10 µM
T4 sequence (whole entry): T1 sequence (O43614 whole entry)

[6] = target: T4, Orexin receptor type 2 (Homo sapiens); conditions: CHO, at 5 µM
[7] = target: T1, Orexin receptor type 2; assay: Displacement of [125I]-orexin A from human OX2 receptor expressed in […] after 90 mins by scintillation counting
Outline: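 Intact CHO-hOX1 or CHO-hOX2 cells in HBM + 0.1% stripped BSA + 30 μM dyngo 4a, preincubated 10 min (10 μM antagonist used to define nonspecific binding). 0.05 nM [125I]-orexin-A added with compound (10 nM–100 μM, 10-fold series). Incubated 90 min at room temperature, wells dried, scintillation counted. At least three experiments; IC50/Ki by nonlinear fitting.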

[8] = target: T2, Orexin/Hypocretin receptor type 1 (Homo sapiens); assay: Antagonist activity at human OX1 receptor expressed in CHO cells assessed as inhibition of orexin A-induced Ca2+ elevation at 5 uM after 30 mins by FLIPR calcium 4 assay; assay type: functional, cell-based
Outline: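 Screening second round: after the 5 μM compound agonist read in CHO-hOX1 cells, 0.3 nM orexin-A was added at 30 s to all wells and the inhibition of the Ca2+ response was read by Calcium 4 fluorescence at 37 °C. Vehicle controls were included in each column. Tested once in triplicate.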

[9] = target: T2, Orexin/Hypocretin receptor type 1 (Homo sapiens); assay: Ratio of Ki for human OX1 receptor expressed in […] assessed as inhibition of orexin A-induced Ca2+ elevation to Ki for human OX1 receptor expressed in CHO cells by [125I]-orexin A displacement assay
[10] = target: T2, Orexin/Hypocretin receptor type 1 (Homo sapiens); assay: Agonist activity at human OX1 receptor expressed in CHO cells assessed as induction of Ca2+ elevation at 10 uM after 30 mins in presence of TCS-1102 by FLIPR calcium 4 assay relative to orexin-A; assay type: functional, cell-based
Outline: (§3)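 Agonist Ca2+ read in CHO-hOX1 or CHO-hOX2 cells loaded with Calcium 4 dye at 37 °C. Compound at 10 μM was added with or without 10 μM orexin antagonist to define the receptor-specific response. Expressed as % of full orexin-A response, taken from orexin-A concentration–response curves run in each experiment.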

[11] = target: T4, Orexin receptor type 2 (Homo sapiens); assay: Agonist activity at human OX2 receptor expressed in […] assessed as induction of Ca2+ elevation at 10 uM after 30 mins by FLIPR calcium 4 assay relative to orexin-A; assay type: functional, cell-based
Outline: (§4)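 CHO-hOX1 or CHO-hOX2 cells plated overnight at 1.5 × 10^4 cells/well, loaded with Calcium 4 dye in HBM + probenecid for 60 min at 37 °C. Fluorescence read at 485/525 nm, 37 °C. 30 s baseline, then compound at 10 μM (tested twice in validation; thrice at 1 and 10 μM in quadruplicate in characterization). Response expressed as % of orexin-A maximal response; background response measured within each experiment.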

[12] = target: T4, Orexin receptor type 2 (Homo sapiens); assay: Agonist activity at human OX2 receptor expressed in CHO cells assessed as induction of Ca2+ elevation at 5 uM after 2 mins by FLIPR calcium 4 assay relative to orexin-A; assay type: functional, cell-based; outline: as §2
[13] = system: CHO; assay: Induction Ca2+ levels in CHO cells at 1 uM by FLIPR calcium 4 assay; assay type: functional, cell-based; conditions: Cricetulus griseus
Outline: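 Control CHO cells lacking orexin receptors, loaded with Calcium 4 dye in HBM + probenecid for 60 min at 37 °C. Compound added (1 and 10 μM) and the Ca2+ fluorescence response read at 485/525 nm at 37 °C.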

[14] = target: T4, Orexin receptor type 2 (Homo sapiens); assay: Agonist activity at human OX2 receptor expressed in […] assessed as induction of Ca2+ elevation at 10 uM after 30 mins by FLIPR back ground response; assay type: functional, cell-based; outline: as §4
[15] = target: T2, Orexin/Hypocretin receptor type 1 (Homo sapiens); assay: Agonist activity at human OX1 receptor expressed in […] assessed as induction of Ca2+ elevation at 10 uM after 30 mins by FLIPR calcium 4 assay relative to orexin-A; assay type: functional, cell-based; outline: as §4
[16] = target: T2, Orexin/Hypocretin receptor type 1 (Homo sapiens); assay: Agonist activity at human OX1 receptor expressed in CHO cells assessed as induction of Ca2+ elevation at 5 uM after 2 mins by FLIPR calcium 4 assay relative to orexin-A; assay type: functional, cell-based; outline: as §2
[17] = target: T2, Orexin/Hypocretin receptor type 1 (Homo sapiens); assay: Agonist activity at human OX1 receptor expressed in […] assessed as induction of Ca2+ elevation at 10 uM after 30 mins by FLIPR back ground response; assay type: functional, cell-based; outline: as §4
[18] = species on record: Homo sapiens; assay: Ratio of Ki for human OX1 receptor expressed in CHO cells to Ki for human OX2 receptor expressed in CHO cells by Ca2+ elevation based assay; assay type: cell-based; outline: as §1
[19] = target: T4, Orexin receptor type 2 (Homo sapiens); assay: Agonist activity at human OX2 receptor expressed in CHO cells assessed as induction of Ca2+ elevation at 10 uM after 30 mins in presence of TCS-1102 by FLIPR calcium 4 assay relative to orexin-A; assay type: functional, cell-based; outline: as §3

SMILES | Ki [1] | inhibition [2] | Activity [3] | Ki [4] | inhibition [5] | inhibition [6] | IC50 [7] | Ki [7] | inhibition [8] | Ratio Ki [9] | Activity [10] | Activity [11] | Activity [12] | fold change (FC) [14] | Activity [15] | Activity [16] | fold change (FC) [17] | Activity [19] | Activity [13] | Ratio Ki [18]
Cc1ccc(C(O)(C(=O)NNc2cc(Cl)ccc2Cl)c2ccc(C)cc2)cc1 | 1700 nM | > 50% | Active | 10300 nM | > 50% | > 20% | 800 nM | 1300 nM | > 20% | 2 to 9 |  |  |  |  |  |  |  |  |  | 
C=CCN1C(=O)C2(Nc3ccccc3C(=O)N2c2ccccc2OC)c2ccccc21 (stereo unspecified) | 1200 nM | > 50% | Active | 21600 nM | > 50% | > 20% | 700 nM | 1000 nM | > 20% | 2 to 9 |  |  |  |  |  |  |  |  |  | 
CC(/C=C/c1ccccc1)=N/Nc1nc(Nc2ccccc2)nc(-n2nc(C)cc2C)n1 |  | 20 to 40% | Active |  | 20 to 40% |  | 11800 nM | 17800 nM |  |  | 2.1% | 1 to 3.7% | Active | 1.4 to 2.2 | 5.4% | Active | 2.8 |  | inactive | 
COc1ccc(Nc2nc(NCc3ccco3)nc(N/N=C\c3cc(Br)c(O)c(Br)c3)n2)cc1 |  | 20 to 40% | Active |  | 20 to 40% |  |  |  |  |  |  |  | Active | 1.4 to 2.2 | 2.7% | Active | 1.9 | 3.5% | inactive | 
Cc1cccc2c1[nH]c1nc(N/N=C\c3c4ccccc4cc4ccccc34)nnc12 |  | > 50% | Active | 16200 nM |  |  |  |  | > 20% |  |  |  |  |  |  |  |  |  |  | 

Continued, in another order:

Ki [1] | inhibition [2] | Activity [3] | Ki [4] | inhibition [5] | inhibition [6] | IC50 [7] | Ki [7] | inhibition [8] | Ratio Ki [9] | Activity [10] | Activity [11] | Activity [12] | fold change (FC) [14] | Activity [15] | Activity [16] | fold change (FC) [17] | Activity [19] | SMILES | Activity [13] | Ratio Ki [18]
1000 nM | > 50% | Active | 7000 nM | > 50% | > 20% | 700 nM | 1100 nM | > 20% | 2 to 9 |  |  |  |  |  |  |  |  | CCOC(=O)c1c(NC(=O)C(C)Sc2nnc(CNC(=O)c3cc(OC)cc(OC)c3)n2-c2ccccc2OC)sc2c1CCC2 (stereo unspecified) |  | 
300 nM | > 50% | Active | 6000 nM | > 50% | > 20% | 130 nM | 200 nM | > 20% | 2 to 9 |  |  |  |  |  |  |  |  | O=C(CSc1nnc(-c2cccs2)n1Cc1ccco1)Nc1ccc2c(c1)OCCO2 |  | 20
100 nM | > 50% | Active | 46700 nM | > 50% | > 20% | 70 nM | 100 nM | > 20% | 2 to 9 |  |  |  |  |  |  |  |  | COc1ccc(N(CC(=O)NC(C)c2ccccc2)S(=O)(=O)c2ccc(OC)c(OC)c2)cc1 (stereo unspecified) |  | 50
 | > 70% | Active |  | > 70% |  | 900 nM | 1400 nM |  |  |  | 1 to 3.7% | Active | 1.4 to 2.2 | 6.3% | Active | 3.3 |  | COc1ccccc1OCCNC[C@@H](O)COc1cccc2[nH]c3ccccc3c12 [(R)-Carvedilol] | inactive | 
900 nM | > 50% | Active | 13100 nM | > 50% | > 20% | 500 nM | 800 nM | > 20% | 2 to 9 |  |  |  |  |  |  |  |  | COc1ccc(CCNC(=O)Cn2c(-c3nonc3N)nc3ccccc32)cc1OC |  | 

Source: ChEMBL document CHEMBL4428072, “Pharmacophore Model To Discover OX1 and OX2 Orexin Receptor Ligands” (J Med Chem, 2016)
